Shown are actives, neighbours in structure and some others; about 4.9% of the full set was active somewhere.
STAT1 activator: increases IFN-gamma driven STAT1 reporter signal | NIH 3T3 STAT1-luciferase reporter, luminescence; 100% = IFN-gamma alone, no compound | activation (% of control), % at 5.5 µM | hit rate 2.6% among 200,000 | AID 932;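 active means activation above the screen-wide mean activation plus 3 SD, cut at about 130% in these data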;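 further: raw ratio to IFN-gamma control signal so 100% means no change and 0% no light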
STAT3 activator: increases IL-6 driven STAT3 reporter signal; U3A cells, IL-6 STAT3-luciferase reporter, luminescence; 100% = signal with IL-6 EC80 alone; hit rate 0.91% among 190,000; activation (% of control), % at 5.6 µM;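 active means activation above the screen-wide mean of compound activation plus 3 SD, cut at about 130% in these data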;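 further: 0% = background luminescence of wells with medium and substrate only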
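Test system: Human STAT1-deficient U3A cells with stable STAT3-luciferase reporter | Also added: Interleukin-6, 33 ng/mL | Timing: Compound pre-incubation 1 h before IL-6, then 6 h stimulation at 37 °C | Technique: Luciferase reporter luminescence | Read-out: Percent of IL-6-only median luminescence | Benchmarks: IL-6-only wells as 100% reference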
STAT3 inh: reduces IL-6 driven STAT3 reporter signal; inhibition, % at 5.5 µM; hit rate 0.89% among 190,000; U3A cells, IL-6 STAT3-luciferase reporter, luminescence; host cell line lacks STAT1;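 active means inhibition above the mean inhibition across all screened compounds plus 3 SD, cut at about 44% in these data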;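 further: 0% = DMSO only wells and 100% = 100 µM nifuroxazide control wells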
STAT1 blocker: reduces IFN-gamma driven STAT1 reporter signal; NIH 3T3 STAT1-luciferase reporter, luminescence; hit rate 0.35% among 200,000; inhibition, % at 5.5 µM; AID 920;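 active means inhibition above a set limit, the mean inhibition across all tested compounds plus 3 SD, cut at about 34% in these data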;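 further: 0% = IFN-gamma with DMSO and 100% = IFN-gamma with 300 µM nifuroxazide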
APP 5'UTR act: activates APP 5'UTR luciferase reporter; SH-SY5Y APP 5'UTR luciferase reporter, luminescence; zero percent = DMSO vehicle wells; activation, % at 2 µM; hit rate 1% among 190,000; AID 1276;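 active means activation above a set limit, based on mean plus 3 SD of controls, cut at about 140% in these data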
NF-kB neuron act: compounds increasing NF-kB expression in human neuronal cells. fold change at 12.5 µM. AID 1239. NF-kB reporter expression; stronger effect = higher value. hit rate 1.6% among 190,000; in the data active means fold change above about 3.3
Active calls of the source: *; . = no result given.

SMILES | STAT1 activator | STAT3 activator | STAT3 inh | STAT1 blocker | APP 5'UTR act | NF-kB neuron act
CCCCOC(=O)Nc1ccc(N2CCCCC2)cc1 | 140* | 94 | 10 | -44 | 103 | 6.1*
COC(=O)Cc1c(C)c2ccc(OCC(C)=O)c(C)c2oc1=O | 130* | 112 | -12 | -26 | 32 | 1.8
CCC(C)/C(C)=N/NC(=O)c1ccc(COc2ccc(Cl)c(C)c2)cc1 (configuration not stated) | 130* | 114 | -14 | -34 | 7 | 1.5
COCCn1nnnc1SCC(=O)Nc1ccc2c(c1)OCO2 | 105 | 98 | 4 | -7 | 37 | 1.2
Cc1ccc(CNC(=S)N2CCOCC2)cc1 | 92 | 103 | 4 | 7 | 25 | 1.1
Cc1ccc2nc(C)c(C(=O)NN=C3CCN(C)CC3)n2c1 | 94 | 104 | 5 | 7 | -68 | 0.94
CCOC(=O)C1(Cc2ccccc2C(F)(F)F)CCN(C(=O)c2cc(C(C)=O)n[nH]2)CC1 | 104 | 106 | -5 | -6 | 22 | 1.2
CCCCC(=O)Nc1ccc(C(=O)NN2C(=O)c3ccccc3C2=O)cc1 | 101 | 96 | 14 | 0 | -2 | 1.2
Cc1cccc(Nc2ncnc3nc[nH]c23)c1 | 109 | 105 | -1 | -11 | 14 | 1.7
O=C(Nc1nc(-c2cccs2)cs1)C1=COCCO1 | 149* | 101 | -2 | -54 | 88 | 3.6*
Cc1ccccc1OCc1nnc(SCC(=O)Nc2ccc(N3CCOCC3)c(Cl)c2)n1C | 103 | 105 | -6 | -2 | . | 0.73
Cc1ccc(Nc2nc(N)c([N+](=O)[O-])c(NCc3ccco3)n2)cc1C | 139* | 99 | -1 | -44 | 50 | 1.2
Cc1nnc(SC(C)C#N)n1-c1ccccc1 (configuration not stated) | 99 | 98 | 5 | 0 | -8 | 1.3
O=C(Oc1ccc(-c2ccccc2)cc1)N1CCOCC1 | 137* | 88 | 18 | -41 | 60 | 2.2
FC(F)(F)c1cccc(-c2ccc(-c3csnn3)o2)c1 | 108 | 84 | 23 | -8 | 12 | 1.4
COC(=O)c1ccc(C(=O)NC(=S)Nc2nc3c(s2)CCCC3)cc1 | 124 | 107 | -2 | -27 | 22 | 1.7
CC(=O)N1CCc2cc(N=NC3=C(O)CCCC3=O)ccc21 | 104 | 99 | 4 | -4 | 93 | 2.4
O=C(CNC(=O)c1ccc([N+](=O)[O-])cc1)c1ccccc1 | 134* | 99 | 12 | -38 | 76 | 1.7
O=C(c1cnn(-c2ccccc2)c1)c1ccccc1O | 118 | 72 | 36 | -20 | 184* | 9.5*
O=C1NC2(C=Cc3c(ccc4ccccc34)O2)Oc2ccccc21 (configuration not stated) | 141* | 114 | -17 | -46 | 3 | 1.5
N#C/C(=N\Nc1ccc(Br)cc1)C(=N)N1CCOCC1 | 146* | 105 | 7 | -51 | 80 | 3.1
COC(=O)/C(C#N)=C1/C=Cc2ccccc2N1 | 130* | 89 | 18 | -30 | 24 | 1.7
CCOC(=O)c1sc(=NC(=O)c2cccs2)n(C)c1C | 133* | 128 | -24 | -36 | 141* | 5.4*
CCN1CC=C2C(C1)C(c1ccc(Cl)s1)C(C#N)=C(N)C2(C#N)C#N (configuration not stated) | 89 | 99 | 6 | 12 | 52 | 0.97
COc1ccc(C(=O)N2CCC(n3c(C)nc4cc(F)ccc43)CC2)cc1 | 89 | 93 | 15 | 10 | -8 | 1
SMILES | STAT1 activator | STAT3 activator | STAT3 inh | STAT1 blocker | APP 5'UTR act | NF-kB neuron act
O=C(Nc1ccc2c(c1)OCO2)c1c(Cl)nc2sccn12 | 131* | 115 | -11 | -34 | 32 | 1.1
CCn1nc(C)cc1C(=O)N1CCc2c([nH]c3ccccc23)C1c1cc(F)ccc1F (configuration not stated) | 137* | 150* | -49 | -44 | 41 | 2.1
CCOC(=O)c1sc2nc3n(c(=O)c2c1C)CCC3 | 109 | 87 | 16 | -10 | 18 | 0.92
O=C(Nc1ccccc1NS(=O)(=O)c1ccc(F)cc1)C1CCC1 | 93 | 97 | 6 | 7 | 1 | 1.3
Cc1onc(-c2c(F)cccc2Cl)c1C(=O)OCn1nnc2ccccc2c1=O | 94 | 103 | 0 | 7 | -2 | 5.6*
COc1cnc(SCc2ccc(Cl)cc2)nc1Cl | 121 | 102 | 3 | -23 | . | 1.1
Cc1sc2ncnc(Sc3ccccc3C(=O)O)c2c1C | 103 | 103 | 7 | -5 | 15 | 0.88
COc1ccc(C(=O)/C=C2\Sc3ccccc3N2C)cc1 | 132* | 115 | -15 | -33 | 195* | 7.3*
Cc1ccc(NC(=O)COc2ccc(Br)cc2CO)cc1 | 110 | 90 | 13 | -16 | -3 | 1.4
CC(C)(C)c1ccc(/C=C/C(=O)N2CCN(c3ncccn3)CC2)cc1 | 99 | 108 | -7 | 1 | -2 | 1
CCOC(=O)C1CCN(c2ncnc3c2cnn3-c2ccccc2)CC1 | 111 | 91 | 13 | -12 | 33 | 1.2
N#Cc1c(N)sc2c1CCN(CCc1ccccc1)C2 | 104 | 101 | 2 | -5 | 1 | 1.1
O=C(c1cnccn1)N(Cc1cccs1)C1(C(=O)NC2CCCCC2)CCCCC1 | 97 | 92 | 16 | 3 | 11 | 0.8
COc1ccc(-c2csc(Nc3cccnc3)n2)cc1 | 134* | 101 | -1 | -47 | 44 | 2.4
Cc1nnc2n(c1=O)N=C(c1ccc(Cl)cc1)CS2 | 132* | 114 | -20 | -36 | 112 | 2.9
Cc1ccc(-c2nc3ccccc3[nH]2)cc1NC(=O)c1ccc2c(c1)OCO2 | 100 | 94 | 14 | 0 | 6 | 0.46
COC(=O)c1ccc(SC)cn1 | 108 | 101 | 1 | -9 | -4 | 1
O=C(COc1ccc(Cl)cc1Cl)Nc1ccccn1 | 20 | 8 | 111* | 89* | -1 | 0.97
Cn1c(-c2ccccc2)cc2c3no[n+]([O-])c3ccc21 | 130* | 103 | 6 | -34 | 0 | 1.5
Cc1ccccc1-c1nnc(-c2ccc(Br)cc2)o1 | 150* | 101 | 2 | -55 | 69 | 3
C/C(=N\Nc1cccc2cccnc12)c1ccccc1O | 118 | 112 | -13 | -20 | 202* | 6.9*
Cn1c(=NC(=O)c2ccco2)sc2ccccc21 | 119 | 117 | -10 | -19 | 156* | 4.6*
C(#Cc1ccccc1)Cn1nnc2ccccc21 | 134* | 93 | 14 | -37 | 42 | 1.8
CCn1c(O)c(C=Nc2ccccc2)sc1=O | 130* | 100 | 6 | -34 | 20 | 1.6
COc1cc(/C=N/Nc2ccccc2[N+](=O)[O-])cc(OC)c1O | 91 | 95 | 9 | 10 | 3 | 1.3
O=C(CCS(=O)(=O)c1cccs1)Nc1ccc(C(=O)NCc2cccs2)cc1 | 103 | 101 | 0 | -3 | 9 | 0.89

Screening results as filed in PubChem.
